Active and inactive are the calls of the source. The calls are words filed in the database; no cut-off is given here.
What was measured:
[1] = Hemolytic activity against human RBC at 0.39 uM after 1 hr by Drabkin's assay relative to control; type: ADME, cell-based, Erythrocyte; conditions: human red blood cells (erythrocytes), read-out: Activity
Klebsiella pneumoniae = test: Growth inhibition of multidrug-resistant Klebsiella pneumoniae ATCC 700603 at 32 ug/ml after 18 hrs; type: functional; conditions: ATCC 700603, 18 h, read-out: GI
Procedure, shortened: (§1)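 Mid-log cultures in cation-adjusted Mueller Hinton broth were added at 5×10^5 CFU/mL to wells at a final compound concentration of 32 μg/mL. Plates stood at 37 °C for 18 h. Growth was read by OD600, and % inhibition was computed against media-only and untreated-bacteria controls.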

Staphylococcus aureus = test: Growth inhibition of methicillin-resistant Staphylococcus aureus ATCC 43300 at 32 ug/ml after 18 hrs; type: functional; conditions: ATCC 43300, 18 h, read-out: GI; procedure, shortened: as §1
[2] = Hemolytic activity against human RBC at 6.25 uM after 1 hr by Drabkin's assay relative to control; type: ADME, cell-based, Erythrocyte; conditions: human red blood cells (erythrocytes), read-out: Activity
[3] = Hemolytic activity against human RBC at 0.78 uM after 1 hr by Drabkin's assay relative to control; type: ADME, cell-based, Erythrocyte; conditions: human red blood cells (erythrocytes), read-out: Activity
[4] = Hemolytic activity against human RBC at 1.56 uM after 1 hr by Drabkin's assay relative to control; type: ADME, cell-based, Erythrocyte; conditions: human red blood cells (erythrocytes), read-out: Activity
[5] = Hemolytic activity against human RBC at 50 uM after 1 hr by Drabkin's assay relative to control; type: ADME, cell-based, Erythrocyte; conditions: human red blood cells (erythrocytes), read-out: Activity
Cryptococcus neoformans = test: Growth inhibition of Cryptococcus neoformans H99 ATCC 208821 at 32 ug/ml after 24 hrs by resazurin dye-based microspectrophotometric assay; type: functional; conditions: var. grubii H99 ATCC 208821, 24 h, read-out: GI
Procedure, shortened: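 Yeasts were grown 3 days on YPD agar at 30 °C, suspended from five colonies and diluted in YNB broth to a final 2.5×10^3 CFU/mL. Compound at a final 32 μg/mL; incubated 24 h at 35 °C without shaking. C. albicans was read at OD530. C. neoformans was read as OD600–570 after resazurin (0.001% final) and a further 2 h at 35 °C. Fluconazole was the standard.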

[6] = Hemolytic activity against human RBC at 3.125 uM after 1 hr by Drabkin's assay relative to control; type: ADME, cell-based, Erythrocyte; conditions: human red blood cells (erythrocytes), read-out: Activity
Pseudomonas aeruginosa = test: Growth inhibition of Pseudomonas aeruginosa ATCC 27853 at 32 ug/ml after 18 hrs; type: functional; conditions: ATCC 27853, 18 h, read-out: GI
Procedure, shortened: (§2)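 Mid-log cultures were prepared as above and seeded at 5×10^5 CFU/mL with compound at a final 32 μg/mL, then held static at 37 °C for 18 h. Growth was read as OD600. Percent inhibition was calculated against media-only and bacteria-only controls on the same plate.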

[7] = Hemolytic activity against human RBC at 12.5 uM after 1 hr by Drabkin's assay relative to control; type: ADME, cell-based, Erythrocyte; conditions: human red blood cells (erythrocytes), read-out: Activity
[8] = Hemolytic activity against human RBC at 25 uM after 1 hr by Drabkin's assay relative to control; type: ADME, cell-based, Erythrocyte; conditions: human red blood cells (erythrocytes), read-out: Activity
Candida albicans = test: Growth inhibition of Candida albicans ATCC 90028 at 32 ug/ml after 24 hrs by OD530 light-scattering microspectrophotometric method; conditions: ATCC 90028, 24 h, read-out: GI
Erythrocyte = test: Hemolytic activity against human RBC after 1 hr by Drabkin's assay; type: ADME, cell-based
Escherichia coli = test: Growth inhibition of Escherichia coli ATCC 25922 at 32 ug/ml after 18 hrs; type: functional; conditions: ATCC 25922, 18 h, read-out: GI; procedure, shortened: as §2
Acinetobacter baumannii = test: Growth inhibition of Acinetobacter baumannii ATCC 19606 at 32 ug/ml after 18 hrs; type: functional; conditions: ATCC 19606 = CIP 70.34 = JCM 6841, 18 h, read-out: GI; procedure, shortened: as §2
[9] = Induction of pore formation in DOPC vesicles at 20 uM after 3 hrs by carboxyfluorescein dye leakage assay; conditions: in the assay text read “after 3 mins” for “after 3 hrs”
Procedure, shortened: (§3)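 POPC or DOPC liposomes were hydrated in 10 mM HEPES, 100 mM KCl, pH 7.4, containing 50 mM carboxyfluorescein. Size was checked by dynamic light scattering, and vesicles were used at 2.2×10^10 per mL. Peptide at 20 μM was equilibrated with vesicles for 3 min, and dye leakage was measured.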

Lipid bilayer [10] = test: Binding affinity to POPC vesicles by surface plasmon resonance spectroscopy
Procedure, shortened: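 SPR on a dextran chip carrying immobilized POPC liposomes, with running buffer of 10 mM HEPES and 100 mM KCl at pH 7.4. Peptides in PBS were flowed at 25 μL/min at 10–1000 μM, with reference-subtracted response units. KD and Rmax were fitted from maximum response versus concentration. Regeneration used 20 mM CHAPS followed by fresh liposomes.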

[11] = Hemolytic activity against human RBC at 100 uM after 1 hr by Drabkin's assay relative to control; type: ADME, cell-based, Erythrocyte; conditions: human red blood cells (erythrocytes), read-out: Activity
Lipid bilayer [12] = test: Induction of pore formation in POPC vesicles at 20 uM after 3 hrs by carboxyfluorescein dye leakage assay; conditions: in the assay text read “after 3 mins” for “after 3 hrs”; procedure, shortened: as §3

| Structure (SMILES) | hemolysis at 1 h, 0.39 µM [1] [%] | inhibition of growth at 32 µg/mL (Klebsiella pneumoniae) [%] | inhibition of growth at 32 µg/mL (Staphylococcus aureus) [%] | hemolysis at 1 h, 6.25 µM [2] [%] | hemolysis at 1 h, 0.78 µM [3] [%] | hemolysis at 1 h, 1.56 µM [4] [%] | hemolysis at 1 h, 50 µM [5] [%] | inhibition of growth at 32 µg/mL (Cryptococcus neoformans) [%] | hemolysis at 1 h, 3.125 µM [6] [%] | inhibition of growth at 32 µg/mL (Pseudomonas aeruginosa) [%] | hemolysis at 1 h, 12.5 µM [7] [%] | hemolysis at 1 h, 25 µM [8] [%] | inhibition of growth at 32 µg/mL (Candida albicans) [%] | Activity (Erythrocyte) | inhibition of growth at 32 µg/mL (Escherichia coli) [%] | inhibition of growth at 32 µg/mL (Acinetobacter baumannii) [%] | Activity [9] | hemolysis at 1 h, 100 µM [11] [%] | Activity (Lipid bilayer [12]) | further results |
| --- | --- | --- | --- | --- | --- | --- | --- | --- | --- | --- | --- | --- | --- | --- | --- | --- | --- | --- | --- | --- |
| CC(C)(C)OC(=O)[C@@H]1CCCN1C(=O)N1CCCN1C(=O)[C@@H]1CCCN1C(=O)N1CCCN1C(=O)[C@@H]1CCCN1C(=O)N1CCCN1C(=O)[C@@H]1CCCN1C(=O)N1CCCN1C(=O)[C@@H]1CCCN1C(=O)N1CCCN1C(=O)[C@@H]1CCCN1C(=O)N1CCCN1C(=O)[C@@H]1CCCN1C(=O)N1CCCN1C(=O)[C@@H]1CCCN1C(=O)N1CCCN1C(=O)[C@@H]1CCCN1C(=O)N1CCCN1C(=O)[C@@H]1CCCN1C(=O)N1CCCN1C(=O)[C@@H]1CCCN1C(=O)N1CCCN1C(=O)[C@@H]1CCCN1C(=O)N1CCCN1C(=O)[C@@H]1CCCN1C(=O)N1CCCN1C(=O)[C@@H]1CCCN1C(=O)N1CCCN1C(=O)[C@@H]1CCCN1C(=O)N1CCCN1C(=O)[C@@H]1CCCN1C(=O)N1CCCN1C(=O)OCc1ccccc1 | -0.24 | 8.57 | 25.3 | -0.24 | -0.2 | -0.16 | -0.55 | -1.18 | -0.33 | -0.85 | -0.33 | -0.49 | 4.41 | Dose-dependent effect | 8.57 | -19 | inactive | – | – | – |
| CC(=O)N1CCCN1C(=O)N1CCC[C@H]1C(=O)N1CCCN1C(=O)N1CCC[C@H]1C(=O)N1CCCN1C(=O)N1CCC[C@H]1C(=O)N1CCCN1C(=O)N1CCC[C@H]1C(=O)N1CCCN1C(=O)N1CCC[C@H]1C(=O)N1CCCN1C(=O)N1CCC[C@H]1C(=O)N1CCCN1C(=O)N1CCC[C@H]1C(=O)N1CCCN1C(=O)N1CCC[C@H]1C(=O)NCCO | – | 10.7 | 16.5 | 0.08 | -0.16 | -0.12 | -0.57 | -0.86 | -0.12 | -0.44 | -0.33 | 0 | 2.45 | Dose-dependent effect | 10.7 | 6.55 | inactive | – | – | Kd (Lipid bilayer [10]): 610 µM; Rmax (Lipid bilayer [10]): 460 |
| O=CN1CCCN1C(=O)N1CCC[C@H]1C(=O)N1CCCN1C(=O)N1CCC[C@H]1C(=O)N1CCCN1C(=O)N1CCC[C@H]1C(=O)N1CCCN1C(=O)N1CCC[C@H]1C(=O)N1CCCN1C(=O)N1CCC[C@H]1C(=O)N1CCCN1C(=O)N1CCC[C@H]1C(=O)N1CCCN1C(=O)N1CCC[C@H]1C(=O)N1CCCN1C(=O)N1CCC[C@H]1C(=O)NCCO | -0.11 | 3.23 | 16.5 | -0.17 | 0.08 | -0.17 | -0.17 | -8.24 | 0.02 | -4.91 | -0.23 | -0.23 | 5.4 | Dose-dependent effect | 3.23 | 12.3 | inactive | – | – | – |
| O=C(O)[C@@H]1CCCN1C(=O)N1CCCN1C(=O)[C@@H]1CCCN1C(=O)N1CCCN1C(=O)[C@@H]1CCCN1C(=O)N1CCCN1C(=O)[C@@H]1CCCN1C(=O)N1CCCN1C(=O)OCc1ccccc1 | 0.09 | 4.23 | 27 | 0.452 | 0.09 | 0.542 | 0.09 | -5.78 | 0.452 | -6.53 | 0.09 | -0.361 | 3.59 | Dose-dependent effect | 4.23 | 14 | – | 0.542 | inactive | – |
| O=CN1CCCN1C(=O)N1CCC[C@H]1C(=O)N1CCCN1C(=O)N1CCC[C@H]1C(=O)N1CCCN1C(=O)N1CCC[C@H]1C(=O)N1CCCN1C(=O)N1CCC[C@H]1C(=O)N1CCCN1C(=O)N1CCC[C@H]1C(=O)N1CCCN1C(=O)N1CCC[C@H]1C(=O)N1CCCN1C(=O)N1CCC[C@H]1C(=O)NCCO | 0.023 | 5.64 | 13.7 | -0.29 | 0.072 | -0.049 | 0.4 | -8.29 | -0.045 | -5.12 | -0.045 | 0.41 | 3.52 | Dose-dependent effect | 5.64 | 6.14 | – | 1.4 | inactive | – |
| CC(C)(C)OC(=O)[C@@H]1CCCN1C(=O)N1CCCN1C(=O)[C@@H]1CCCN1C(=O)N1CCCN1C(=O)[C@@H]1CCCN1C(=O)N1CCCN1C(=O)[C@@H]1CCCN1C(=O)N1CCCN1C(=O)OCc1ccccc1 | 0.08 | -3.42 | 13.6 | 0.09 | 0 | 0.361 | -0.09 | -0.865 | 0.181 | -8.9 | -0.09 | 0 | 4.13 | Dose-dependent effect | -3.42 | 30.2 | – | 0 | inactive | – |
| O=CN1CCCN1C(=O)N1CCC[C@H]1C(=O)N1CCCN1C(=O)N1CCC[C@H]1C(=O)N1CCCN1C(=O)N1CCC[C@H]1C(=O)N1CCCN1C(=O)N1CCC[C@H]1C(=O)N1CCCN1C(=O)N1CCC[C@H]1C(=O)N1CCCN1C(=O)N1CCC[C@H]1C(=O)NCCO | -0.12 | 0.72 | 1.36 | -0.181 | -0.16 | -0.12 | -0.49 | -11.1 | -0.55 | -12.5 | -0.452 | 0.271 | 5.12 | Dose-dependent effect | 0.72 | 3.07 | – | -0.55 | inactive | – |

— ChEMBL document CHEMBL4196059, “Design, synthesis, and biological evaluation of stable β6.3-Helices: Discovery of non-hemolytic antibacterial peptides” (Eur J Med Chem, 2018)
